# Test results published in ChEMBL document CHEMBL1212938, “Inhibition of mycobacterial replication by pyrimidines possessing various C-5 functionalities and related 2'-deoxynucleoside analogues using in vitro and in vivo models” (J Med Chem, 2010).
# Calls of active or inactive are those of the source. The calls are words filed in the database; no cut-off is given here.
# How the values were obtained:
# [1] = test system: Bacillus subtilis; experiment: Antibacterial activity against Bacillus subtilis at 100 ug/ml after 16 to 20 hrs by broth microdilution method; format: functional, organism-based
# [2] = test system: Streptococcus pyogenes; experiment: Antibacterial activity against Streptococcus pyogenes at 100 ug/ml after 16 to 20 hrs by broth microdilution method; format: functional, organism-based
# [3] = test system: Listeria monocytogenes; experiment: Antibacterial activity against Listeria monocytogenes at 100 ug/ml after 16 to 20 hrs by broth microdilution method; format: functional, organism-based
# [4] = test system: Escherichia coli; experiment: Antibacterial activity against Escherichia coli at 100 ug/ml after 16 to 20 hrs by broth microdilution method; format: functional, organism-based
# [5] = test system: Proteus vulgaris; experiment: Antibacterial activity against Proteus vulgaris at 100 ug/ml after 16 to 20 hrs by broth microdilution method; format: functional, organism-based
# [6] = test system: Enterococcus faecalis; experiment: Antibacterial activity against Enterococcus faecalis at 100 ug/ml after 16 to 20 hrs by broth microdilution method; format: functional, organism-based
# [7] = test system: Staphylococcus aureus; experiment: Antibacterial activity against Staphylococcus aureus at 100 ug/ml after 16 to 20 hrs by broth microdilution method; format: functional, organism-based
# [8] = test system: Pseudomonas aeruginosa; experiment: Antibacterial activity against Pseudomonas aeruginosa at 100 ug/ml after 16 to 20 hrs by broth microdilution method; format: functional, organism-based
# [9] = test system: Salmonella typhimurium; experiment: Antibacterial activity against Salmonella Typhimurium at 100 ug/ml after 16 to 20 hrs by broth microdilution method; format: functional, organism-based; settings: Salmonella enterica subsp. enterica serovar Typhimurium
# [10] = test system: Streptococcus pneumoniae; experiment: Antibacterial activity against Streptococcus pneumoniae at 100 ug/ml after 16 to 20 hrs by broth microdilution method; format: functional, organism-based
# [11] = test system: Staphylococcus epidermidis; experiment: Antibacterial activity against Staphylococcus epidermidis at 100 ug/ml after 16 to 20 hrs by broth microdilution method; format: functional, organism-based
# [12] = Cytotoxicity against human HuH7 cells assessed as cell viability at > 200 ug/ml after 2 days by [3H]thymidine incorporation assay; format: cell-based; settings: huh-7, 48 h
# [13] = test system: Mycobacterium tuberculosis; experiment: Antitubercular activity against Mycobacterium tuberculosis H37Ra at 10 ug/ml after 6 days by microplate alamar blue assay; format: functional; settings: 144 h
# Procedure, shortened: (§1)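 MABA run in 7H9GC medium, with drug diluted from DMSO stocks made at 100× the highest final concentration. Final levels were 100, 50, 10, 5, 2.5 and 1 μg/mL in triplicate, and the experiment was done three times. Inoculum was 2.5 × 10⁵ CFU/mL final. Alamar Blue plus Tween-80 was added once bacteria-only control wells turned pink, from day 6 on, and plates were read visually and by fluorescence after 24 h. Visual MIC is the lowest concentration preventing the blue-to-pink change. Mean percent inhibition was taken relative to bacteria-only and medium-only wells.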
# [14] = test system: Mycobacterium tuberculosis; experiment: Antitubercular activity against Mycobacterium tuberculosis H37Ra at 50 ug/ml after 6 days by microplate alamar blue assay; format: functional; settings: 144 h; procedure, shortened: as §1
# [15] = test system: Mycobacterium tuberculosis; experiment: Antitubercular activity against Mycobacterium tuberculosis H37Ra at 100 ug/ml after 6 days by microplate alamar blue assay; format: functional; settings: 144 h; procedure, shortened: as §1
# [16] = Cytotoxicity against human HuH7 cells assessed as cell viability after 2 days by XTT assay; format: cell-based, Huh-7; settings: HuH7 cells
# Procedure, shortened: (§2)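 Huh-7 cells seeded at 1 × 10⁵ cells/well and left to attach 6-8 h. Medium then replaced with compound at 200, 100, 50, 10 or 1 μg/mL, with a DMSO control, and incubated 2 days at 37 °C. Viability by XTT, absorbance read at 450-500 nm.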
# [17] = test system: Mycobacterium tuberculosis; experiment: Antitubercular activity against Mycobacterium tuberculosis H37Ra after 6 days by microplate alamar blue assay; format: functional; settings: 144 h; procedure, shortened: as §1
# [18] = Cytotoxicity against human HuH7 cells assessed as cell viability at 200 ug/ml after 2 days by XTT assay; format: cell-based; settings: huh-7, 48 h; procedure, shortened: as §2
SMILES,Activity [1],Activity [2],Activity [3],Activity [4],Activity [5],Activity [6],Activity [7],Activity [8],Activity [9],Activity [10],Activity [11],Activity [12],inhibition at 10 µg/mL [13] [%],inhibition at 50 µg/mL [14] [%],inhibition at 100 µg/mL [15] [%],CC50 at 48 h [16] [mg/L],MIC50 [17] [mg/L],Activity [18]
CCCCCc1cc2c[nH]c(=O)nc2o1,inactive,inactive,inactive,inactive,inactive,inactive,inactive,inactive,inactive,inactive,inactive,–,–,–,–,–,–,–
O=C(O)C(I)C(O)c1c[nH]c(=O)[nH]c1=O (stereo not given),–,inactive,–,inactive,inactive,inactive,inactive,inactive,inactive,inactive,inactive,–,–,–,–,–,–,–
CCOC(CI)c1c[nH]c(=O)[nH]c1=O (stereo not given),–,inactive,–,inactive,inactive,inactive,inactive,inactive,inactive,inactive,inactive,–,–,–,–,–,–,–
CCCCCCCCCCc1cc2c[nH]c(=O)nc2o1,inactive,inactive,inactive,inactive,inactive,inactive,inactive,inactive,inactive,inactive,inactive,–,–,–,–,–,–,–
CCCCCCCCC#Cc1c[nH]c(=O)[nH]c1=O,inactive,inactive,inactive,inactive,inactive,inactive,inactive,inactive,inactive,inactive,inactive,–,–,–,–,–,–,–
COC(CI)c1c[nH]c(=O)[nH]c1=O (stereo not given),–,inactive,–,inactive,inactive,inactive,inactive,inactive,inactive,inactive,inactive,–,–,–,–,–,–,–
O=c1[nH]cc(C(CI)OCC(F)(F)F)c(=O)[nH]1 (stereo not given),–,inactive,–,inactive,inactive,inactive,inactive,inactive,inactive,inactive,inactive,–,–,–,–,–,–,–
O=c1[nH]cc(C(CI)OCCBr)c(=O)[nH]1 (stereo not given),–,inactive,–,inactive,inactive,inactive,inactive,inactive,inactive,inactive,inactive,–,–,–,–,–,–,–
CCCCCCCCCCCC#Cc1c[nH]c(=O)[nH]c1=O,inactive,inactive,inactive,inactive,inactive,inactive,inactive,inactive,inactive,inactive,inactive,–,–,–,–,–,–,–
O=C(O)/C=C/c1c[nH]c(=O)[nH]c1=O,–,inactive,–,inactive,inactive,inactive,inactive,inactive,inactive,inactive,inactive,–,–,–,–,–,–,–
CCCCCCCCCCC#Cc1c[nH]c(=O)[nH]c1=O,inactive,inactive,inactive,inactive,inactive,inactive,inactive,inactive,inactive,inactive,inactive,–,–,–,–,–,–,–
COC(CCl)c1c[nH]c(=O)[nH]c1=O (stereo not given),–,inactive,–,inactive,inactive,inactive,inactive,inactive,inactive,inactive,inactive,–,–,–,–,–,–,–
CCCCCCCCCCCCC#Cc1c[nH]c(=O)[nH]c1=O,inactive,inactive,inactive,inactive,inactive,inactive,inactive,inactive,inactive,inactive,inactive,–,–,–,–,–,–,–
O=c1[nH]cc(C#Cc2ccccc2)c(=O)[nH]1,inactive,inactive,inactive,inactive,inactive,inactive,inactive,inactive,inactive,inactive,inactive,Non-toxic,40,90,90,> 100,> 10,Non-toxic
COC(CBr)c1c[nH]c(=O)[nH]c1=O (stereo not given),–,inactive,–,inactive,inactive,inactive,inactive,inactive,inactive,inactive,inactive,–,–,–,–,–,–,–
CCCC#Cc1c[nH]c(=O)[nH]c1=O,inactive,inactive,inactive,inactive,inactive,inactive,inactive,inactive,inactive,inactive,inactive,–,–,–,–,–,–,–
CCCc1cc2c[nH]c(=O)nc2o1,inactive,inactive,inactive,inactive,inactive,inactive,inactive,inactive,inactive,inactive,inactive,–,0,–,50,–,100,–
CCCCCCCCc1cc2c[nH]c(=O)nc2o1,inactive,inactive,inactive,inactive,inactive,inactive,inactive,inactive,inactive,inactive,inactive,–,–,–,–,–,–,–
O=c1[nH]cc(C(CI)OCCF)c(=O)[nH]1 (stereo not given),–,inactive,–,inactive,inactive,inactive,inactive,inactive,inactive,inactive,inactive,–,–,–,–,–,–,–
O=c1[nH]cc(C(O)CI)c(=O)[nH]1 (stereo not given),–,inactive,–,inactive,inactive,inactive,inactive,inactive,inactive,inactive,inactive,–,–,–,–,–,–,–
